In paper PMC7385434 (Science Advances, 2020):

Assays:
[1] = test system: MDA-MB-231 xenografted tumor; test: Blood oxygen saturation; assay type: in vivo, mouse; conditions: 4 hours after i.v. injection, 200 μl, 200 μM; n = 30 slices
Method in brief: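 MDA-MB-231 tumor-bearing BALB/c mice were anesthetized with isoflurane in a glass box. Test nanoparticles (200 μl, 200 μM) were given i.v.; peptide-only NPs and PBS (200 μl) served as controls. Multispectral optoacoustic tomography read Hb at 715 nm and HbO2 at 850 nm before and 4 h after injection. 3D maps were built from 30 2D slices at 0.1 mm steps. Data are means ± SD; unpaired two-tailed t test.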

[2] = test system: MCF-7 cells; test: CCK-8 cytotoxicity assay, MCF-7 cells; assay type: cell-based, human; conditions: CCK-8, 24 hours, 10-80 μM, n = 4
[3] = Particle size and morphology by TEM and DLS; assay type: physicochemical
Method in brief: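 Nanoparticles were formed by quick injection of a 4.0 mM DMSO peptide stock into water (0.5:99.5 v/v), giving 20 μM. They were incubated with CD105 (0.25 μg/ml) for 0, 4 and 8 h, with BSA or no protein as controls. TEM: drops sat on copper mesh 15 min, were blotted, stained 15 min with uranyl acetate, water-washed, air-dried and imaged at 200 kV. DLS was run at 0 and 8 h.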

[4] = Safety: body weight and H&E of normal tissues during therapy; assay type: in vivo, mouse
Method in brief: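 MDA-MB-231-bearing mice were randomized into three groups of three to four. They received test nanoparticles i.v. (200 μl, 200 μM; 2.4 mg/kg) every other day, with peptide-only NPs and PBS as controls. Body weight and tumor volume were recorded every other day. Normal tissues were fixed overnight in 4% paraformaldehyde/PBS, paraffin-embedded, sectioned, H&E-stained and examined by light microscopy.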

[5] = test system: MDA-MB-231 tumor; test: In vivo and ex vivo fluorescence imaging of tumor accumulation and retention; set-up: species or system mouse; conditions: 200 μM, n = 3
Method in brief: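 MDA-MB-231-bearing BALB/c nude mice received test nanoparticles (200 μl, 200 μM) i.v.; peptide-only NPs and PBS served as controls. Whole-body fluorescence (ex 500 nm, em 520 nm) was imaged at 4, 12, 24, 48 and 72 h. At 72 h, heart, liver, spleen, lung, kidney and tumor were excised for ex vivo fluorescence imaging. Groups had three to four mice.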

[6] = test system: HUVECs; test: CCK-8 cytotoxicity assay, HUVECs; assay type: cell-based, human; conditions: CCK-8, 24 hours, 10-80 μM, n = 4
[7] = Safety for blood circulation: platelet activity, thrombin, platelet numbers; assay type: in vivo, mouse; conditions: tumor-bearing mice, i.v. 200 μl, 200 μM, up to 5 days
Method in brief: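 Tumor-bearing mice received test nanoparticles (200 μl, 200 μM) i.v. Blood was drawn into 3.8% sodium citrate at 0, 1, 4, 24 and 120 h. Platelet-rich plasma was obtained by mixing blood with an equal volume of 2% paraformaldehyde in PBS for 30 min, then centrifuging at 1000 rpm for 10 min. P-selectin was measured by flow cytometry after 30 min with FITC anti-P-selectin mAb. Thrombin was measured by ELISA; platelet counts by flow cytometry.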

[8] = test system: tumor growth; conditions: sunitinib at a dose of 8.75 mg/kg; cited from earlier work
[9] = in vivo fluorescence at 4, 12, 24, 48, 72 hours after i.v. 200 μl

## BP-FFVLK-AHKHVHHVPVRL [pNPs]
[1]
  decrease in sO2 in tumors compared with before injection: 33.8%
[2]
  concentration showing good biocompatibility (cell viability): below 50 μM
[3]; 20 μM with CD105 0.25 μg/ml in water, pNPs at start, apNFs at 4 hours
  size during incubation with CD105 (TEM): 30.6 ± 7.1 nm
[3]; 20 μM, 0 hours, multidisperse after CD105 incubation 8 hours
  size by DLS before incubation with CD105: 31.6 nm
[3]; 20 μM, H2O:DMSO = 99.5:0.5 v/v, freshly prepared
  diameter (TEM and DLS): 23.1 ± 5.8 nm
[3]; 20 μM, water with 0.5% DMSO, without CD105, 0 and 8 h, CD, FT-IR, TEM
  stability of nanoparticles in water: stable
[3]; bovine serum albumin replacing CD105, remained particulate
  diameter after incubation with BSA in place of CD105: 29.5 ± 5.3 nm
[4]; i.v. 200 μM, 200 μl every other day, body weight every other day
  acute systemic toxicity by body weight: did not induce acute systematic toxicity
[4]; tissues harvested 15 d after treatment
  cell necrosis in other (non-tumor) tissues, H&E: not observed
[5]; [9]
  persistence of fluorescence in tumor: 72 h
  time up to which artificial clots continuously accumulated in tumor: 24 h
[6]
  concentration showing good biocompatibility (cell viability): below 50 μM
[7]; ELISA
  change in plasma thrombin generation: did not induce obvious changes
[7]; flow cytometry
  change in circulating platelet numbers: did not induce obvious changes
  change in platelet activity (P-selectin-positive platelets): did not induce obvious changes

## CCN(CC)CCNC(=O)c1c(C)[nH]c(/C=C2\C(=O)Nc3ccc(F)cc32)c1C [sunitinib]
[8]
  tumor growth inhibition: 32%

## BP-AHKHVHHVPVRL [BA NPs]
[5]; in vivo fluorescence after i.v. 200 μl
  tumor fluorescence at 72 hours: almost disappeared
